# Compounds with a hit are over-represented: about 3.2% of the library has one in this group of screens.
# LEDGF integ inh: blocks HIV-1 LEDGF/p75-dependent DNA integration | AID 743269 | TR-FRET IN-LEDGF/p75 DNA integration, Eu/Cy5 | inhibition, % at 3.7 µM | 0.64% of 370,000 active;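 active = inhibition above the screen-wide mean plus 3 SD, cut at about 13% in these data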;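 also: signal is the Cy5 over europium emission ratio at 671 and 618 nm; 0% = plate median of compound wells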
# ABHD4 inh: ABHD4 (mouse) inhibition, primary FP screen. Q8VD66. purified mABHD4, FP-Rh probe fluorescence polarization. inhibition, % at 8.92 µM. AID 720543. 0.54% of 370,000 active;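 active = inhibition exceeding the mean over every tested compound plus 3 SD, cut at about 30% in these data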;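 also: 0% = plate median of compound wells and 100% = S159A mutant with DMSO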
#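 assay system = mABHD4 protein | compound dosing = single nominal dose of 8.92 µM, 0.89% DMSO final | read-out basis = percent inhibition of probe binding, normalized to plate controls | schedule = Enzyme–compound pre-incubation 45 min, then probe 60 min, both 25 °C | detection = fluorescence polarization, excitation 525 nm, emission 598 nm, BODIPY TMR filters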
# PRMT1 FP inh: blocks human protein arginine methyltransferase 1. inhibition, % at 2.79 µM. 1.3% of 370,000 active. AID 652257. recombinant PRMT1, activity-based probe fluorescence polarization. Q99873;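 active = inhibition above about 21% made by adding two undisclosed values, limit read from the data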
# DAGLB inhibitor: diacylglycerol lipase beta (human) inhibition | Q8NCG7 | HEK293T DAGLB membrane lysate, EnzChek fluorogenic substrate | inhibition, % at 5.17 µM | 0.059% of 340,000 active; in the data active = inhibition above about 34%;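 also: 0% = enzyme with vehicle and 100% = wells lacking enzyme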
# Target sequence (Q8NCG7 whole entry, looked up): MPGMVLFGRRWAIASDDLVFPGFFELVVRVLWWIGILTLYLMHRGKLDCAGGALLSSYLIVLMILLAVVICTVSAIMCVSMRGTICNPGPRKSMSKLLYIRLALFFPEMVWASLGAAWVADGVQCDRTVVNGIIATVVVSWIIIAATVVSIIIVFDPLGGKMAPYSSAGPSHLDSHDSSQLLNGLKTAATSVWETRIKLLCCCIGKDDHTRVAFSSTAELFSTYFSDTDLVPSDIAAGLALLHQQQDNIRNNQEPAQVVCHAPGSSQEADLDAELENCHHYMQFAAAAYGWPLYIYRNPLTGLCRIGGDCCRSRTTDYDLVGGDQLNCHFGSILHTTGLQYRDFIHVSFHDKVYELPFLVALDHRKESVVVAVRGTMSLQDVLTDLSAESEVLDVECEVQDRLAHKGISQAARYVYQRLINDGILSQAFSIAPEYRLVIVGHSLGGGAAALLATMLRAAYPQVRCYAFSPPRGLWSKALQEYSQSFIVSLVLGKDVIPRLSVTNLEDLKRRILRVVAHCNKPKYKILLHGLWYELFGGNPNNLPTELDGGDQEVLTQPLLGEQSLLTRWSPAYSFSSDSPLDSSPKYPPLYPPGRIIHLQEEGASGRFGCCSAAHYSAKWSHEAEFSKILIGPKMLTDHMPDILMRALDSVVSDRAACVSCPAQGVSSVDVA
# HTRA1 inhibitor: HTRA1 (human) protease inhibition; Q92743; 0.5% of 340,000 active; recombinant HTRA1, FP-rhodamine activity-based probe, fluorescence polarization; inhibition, % at 5.96 µM; AID 504803; in the data active = inhibition above about 36%;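 also: 0% = enzyme with DMSO and 100% = wells lacking enzyme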
# rCAG binder: r(CAG) repeat RNA binding; TO-PRO-1 dye displacement fluorescence; inhibition, % at 3 µM; 1.3% of 370,000 active; AID 651821;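 active = inhibition above the plate cutoff, the mean of all test compounds on that plate plus 3 SD, cut at about 35% in these data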;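 also: 0% = DMSO alone and 100% = 100 µM mitoxantrone as full dye displacement; higher means more dye released from RNA so lower well fluorescence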
# PRMT1 inh conf: confirmation of human PRMT1 inhibitors. shares compounds with PRMT1 FP inh. recombinant His-PRMT1, activity-based probe fluorescence polarization. inhibition, % at 2.79 µM. 42% of 3,300 active. AID 687036;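 active = mean inhibition across replicates above the hit cutoff derived for the earlier primary screen, cut at about 22% in these data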
# * = called active by the depositor; nt = not tested or not shown.
SMILES,LEDGF integ inh,ABHD4 inh,PRMT1 FP inh,DAGLB inhibitor,HTRA1 inhibitor,rCAG binder,PRMT1 inh conf
COc1ccc(CCN2C(=O)CC(NNC(=O)c3ccccc3Br)C2=O)cc1 (configuration not stated),2,-6,-2,-2,2,1,nt
CCC(=S)/C=C1\Sc2ccccc2N1CCCS(=O)(=O)O,2,5,34*,0,4,9,4
OCCSc1nc2ccccc2n1CCOc1ccccc1,-2,-4,-2,-3,-7,-6,nt
CC(C)Sc1nc(NCc2ccco2)c2c3c(sc2n1)COC(C)(C)C3,4,0,8,-1,-32,13,nt
COc1cccc(NC(=S)N2c3ccccc3CC2C)c1 (configuration not stated),1,8,2,1,-2,7,nt
O=S1(=O)CCOC[C@H](Cc2ccccc2)N1Cc1ccccc1,1,-2,2,-2,-1,-1,nt
O=C(NCc1ccco1)c1cc2nc(-c3cccs3)cc(C(F)(F)F)n2n1,7,-1,34*,1,-17,6,2
O=C(N/C(=C\c1ccco1)C(=O)N1CCOCC1)c1ccccc1Cl,-3,0,29*,-1,7,3,9
N#Cc1cc2c(nc1SCc1ccncc1)CCC2,2,5,38*,2,1,4,13
O=C1CC(c2ccco2)CC(O)=C1C=NCCO (configuration not stated),10,8,5,-2,1,-1,nt
CCCCC(=O)Nc1ccc(NC(=O)c2ccc([N+](=O)[O-])cc2Cl)cc1OC,2,4,1,1,2,-5,nt
O=CN1CCc2scc[n+]2-c2ccccc21,-1,4,41*,1,1,0,30*
Nc1n[nH]c(=S)n1/N=C1/C(=O)Nc2ccccc21,8,-4,43*,0,7,14,40*
Cc1cc(NS(=O)(=O)c2ccc(NC(=O)/C=C/c3ccc(C)o3)cc2)nc(C)n1,2,-2,55*,1,0,23,54*
O=c1ccc2cc3c4c(c2o1)CCCN4CCC3,-6,16,72*,-13,12,-66,67*
Oc1ccc(N2CCN(c3ncnc4sc(-c5ccccc5)cc34)CC2)cc1,1,27,32*,3,20,15,15
O=c1sc(/C=N/Nc2ccccc2)c(Cl)n1Cc1ccccc1,-3,3,59*,0,-7,11,6
O=C(COC(=O)c1ccco1)Nc1cc(S(=O)(=O)N2CCCCC2)ccc1Cl,3,0,-3,-2,2,4,nt
Cc1ccc2c(c1)CCCN2C(=O)Nc1ccc2c(c1)OCO2,0,9,9,0,8,0,nt
CCOC(=O)c1ccc(NC(=O)C2CCCN(S(=O)(=O)c3ccc(F)cc3)C2)cc1 (configuration not stated),2,-38,1,0,-22,7,nt
Cc1ccccc1N1CCN(CCCN2C(=O)CC(=C(c3ccccc3)c3ccccc3)C2=O)CC1,-1,9,-4,-13,-13,3,nt
N#Cc1ccc(Cl)cc1NC(=O)CNc1cccc(S(=O)(=O)N2CCCC2)c1,0,5,5,3,-14,5,nt
CC(=O)Nc1c(O)nc(SCC(=O)Nc2c(C)cccc2C)[nH]c1=O,7,0,57*,-1,-7,1,25*
CCNc1cccc2c1C(=O)N(C)C2=O,1,0,44*,-8,-1,-42,46*
Nc1c(S(=O)(=O)c2ccccc2)c2nc3ccccc3nc2n1CCN1CCOCC1,4,-4,3,2,-5,1,nt
SMILES,LEDGF integ inh,ABHD4 inh,PRMT1 FP inh,DAGLB inhibitor,HTRA1 inhibitor,rCAG binder,PRMT1 inh conf
CC(=O)NC1C(=O)N=C(SCC(=O)Nc2cccc(Cl)c2)NC1=O (configuration not stated),-3,6,39*,0,4,2,8
Cc1ccc(-c2cc3nc(-c4ccccc4)cc(N4CCC5(CC4)OCCO5)n3n2)cc1,3,2,-3,-2,-19,5,nt
Cc1ccc(Cc2c(-c3ccco3)nc3c(C)cc(Br)cn23)cc1,0,7,33*,nt,nt,30,18
CCNC(=O)C1(C)CCN(Cc2noc(-c3c(C)noc3C)n2)C1 (configuration not stated),-2,5,-1,nt,nt,0,nt
CC1=C(C(=O)O)N2C(=O)C(NC(=O)c3nn(C)cc3[N+](=O)[O-])C2SC1 (configuration not stated),4,6,33*,nt,nt,1,44*
Cc1ccc(/C=C/C(=O)NCc2cccs2)o1,-2,3,32*,-1,3,5,19
CCOc1ccc(C(=O)CC(Sc2ccc(C)cc2)C(=O)O)cc1 (configuration not stated),0,7,29*,3,-2,5,54*
Oc1ccc(Cl)cc1C=Nc1ccccc1Br,3,4,-2,-1,5,-1,nt
Cc1cc(=S)nc(-c2ccccn2)[nH]1,-9,3,33*,-4,10,-4,12
CCN(CC)c1ccc(/C=C(/C#N)c2nc3ccc(C)cc3[nH]2)c(OC(C)C)c1,0,-11,48*,-205,18,-63,53*
Cc1cc(C)nc(SCCc2ccncc2)n1,-2,8,30*,-1,1,2,11
COc1ccc2c(c1)S/C(=C\C(=O)c1ccncc1)N2C,-1,-5,45*,-2,1,8,11
COc1ccc(-c2nn(CCC(=O)O)cc2CCC(=O)O)cc1,-4,-4,-3,3,0,-1,nt
COc1ccc(C(=O)/C=C2/Sc3cc4c(cc3N2C)OCO4)cc1,-6,4,1,0,1,2,nt
CC(=O)NC(c1cc(F)c2cccnc2c1O)C1CC1 (configuration not stated),-6,2,0,1,16,1,nt
Cc1cccc(CSc2nc3c(c(-c4cccs4)c2C#N)CN(C)CC3)c1,0,6,0,-1,-1,7,nt
CC(=O)Nc1ccc2c(O)cc(S(=O)(=O)O)cc2c1,2,13,6,-2,5,2,nt
C[C@H]1[C@H](NC(=O)c2ccc(C(F)(F)F)cc2)CC[C@@]23CCCN2C(=O)CCC[C@@H]13,6,-3,53*,nt,nt,nt,0
COc1ccc(CNC(=O)c2[nH]c(C(F)(F)F)nc2-c2ccccc2)cc1OC,5,1,-6,nt,nt,3,nt

# Bioassay records deposited in PubChem BioAssay by The Scripps Research Institute Molecular Screening Center.
